Measured values published in ChEMBL document CHEMBL1143122, “Novel analogs of D-e-MAPP and B13. Part 1: synthesis and evaluation as potential anticancer agents” (Bioorg Med Chem, 2008).

How the values were obtained:
[1] = Antiproliferative activity against human HL60(TB) cells after 48 hrs; format: functional, HL-60(TB); details: HL-60, 48 h
Summary of the method: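 NCI 60-line panel screen: cells grown in RPMI 1640 with 5% fetal bovine serum and 2 mM L-glutamine, plated at 5,000–40,000 cells/well by doubling time, and preincubated 24 h at 37 °C in 5% CO2. Drugs were solubilised in DMSO at 400-fold the final maximum and tested at five 10-fold dilutions from 10−4 to 10−8 M for 48 h. Net protein was read spectrophotometrically, and the concentration giving 50% reduction was reported as log10 GI50.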

[2] = tested on: Malme-3M; assay: Antiproliferative activity against human MALME3M cells after 48 hrs; format: functional
Summary of the method: (§1)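 NCI 60-cell screen. Cells were grown in RPMI 1640 with 5% FBS and 2 mM L-glutamine, then plated at 5,000–40,000 cells/well according to doubling time and preincubated for 24 h at 37 °C in 5% CO2. Compounds were dissolved in DMSO at 400× the top final concentration and tested at five 10-fold dilutions from 10−4 to 10−8 M for 48 h. Growth was read spectrophotometrically; GI50 is 50% net protein reduction.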

[3] = tested on: SN12C; assay: Antiproliferative activity against human SN12C cells after 48 hrs; format: functional; summary of the method: as §1
[4] = tested on: RXF 393; assay: Antiproliferative activity against human RXF393 cells after 48 hrs; format: functional; details: RXF 393, 48 h; summary of the method: as §1
[5] = tested on: HT-29; assay: Antiproliferative activity against human HT29 cells after 48 hrs; format: functional; details: HT-29, 48 h; summary of the method: as §1
[6] = tested on: HCT-116; assay: Antiproliferative activity against human HCT116 cells after 48 hrs; format: functional; details: HCT-116, 48 h; summary of the method: as §1
[7] = tested on: M14; assay: Antiproliferative activity against human M14 cells after 48 hrs; format: functional; details: M14, 48 h; summary of the method: as §1
[8] = tested on: NCI-H522; assay: Antiproliferative activity against human NCI-H522 cells after 48 hrs; format: functional; details: NCI-H522, 48 h; summary of the method: as §1
[9] = tested on: 786-0; assay: Antiproliferative activity against human 786-0 cells after 48 hrs; format: functional; details: 786-0, 48 h; summary of the method: as §1
[10] = tested on: Hs-578T; assay: Antiproliferative activity against human HS578T cells after 48 hrs; format: functional; summary of the method: as §1
[11] = tested on: OVCAR-3; assay: Antiproliferative activity against human OVCAR-3 cells after 48 hrs; format: functional; details: OVCAR-3, 48 h; summary of the method: as §1
[12] = tested on: NCI-H23; assay: Antiproliferative activity against human NCI-H23 cells after 48 hrs; format: functional; details: NCI-H23, 48 h; summary of the method: as §1
[13] = tested on: IGROV-1; assay: Antiproliferative activity against human IGROV1 cells after 48 hrs; format: functional; details: IGROV-1, 48 h; summary of the method: as §1
[14] = tested on: A498; assay: Antiproliferative activity against human A498 cells after 48 hrs; format: functional; details: A498, 48 h; summary of the method: as §1
[15] = tested on: A549; assay: Antiproliferative activity against human A549 cells after 48 hrs; format: functional; details: A549, 48 h; summary of the method: as §1
[16] = Antiproliferative activity against human NCI-ADR-RES cells after 48 hrs; format: functional; summary of the method: as §1
[17] = tested on: SF-295; assay: Antiproliferative activity against human SF295 cells after 48 hrs; format: functional; details: SF-295, 48 h; summary of the method: as §1
[18] = tested on: OVCAR-4; assay: Antiproliferative activity against human OVCAR4 cells after 48 hrs; format: functional; details: OVCAR-4, 48 h; summary of the method: as §1
[19] = tested on: ACHN; assay: Antiproliferative activity against human ACHN cells after 48 hrs; format: functional; summary of the method: as §1
[20] = tested on: SK-MEL-5; assay: Antiproliferative activity against human SKMEL5 cells after 48 hrs; format: functional; details: SK-MEL-5, 48 h; summary of the method: as §1
[21] = tested on: SNB-19; assay: Antiproliferative activity against human SNB19 cells after 48 hrs; format: functional; details: SNB-19, 48 h; summary of the method: as §1
[22] = tested on: PC-3; assay: Antiproliferative activity against human PC3 cells after 48 hrs; format: functional; details: PC-3, 48 h; summary of the method: as §1
[23] = tested on: SF-539; assay: Antiproliferative activity against human SF539 cells after 48 hrs; format: functional; details: SF-539, 48 h; summary of the method: as §1
[24] = tested on: CCRF-CEM; assay: Antiproliferative activity against human CCRF-CEM cells after 48 hrs; format: functional; summary of the method: as §1
[25] = tested on: KM12; assay: Antiproliferative activity against human KM12 cells after 48 hrs; format: functional; details: Homo sapiens, KM12, 48 h; summary of the method: as §1
[26] = tested on: COLO 205; assay: Antiproliferative activity against human COLO205 cells after 48 hrs; format: functional; details: COLO 205, 48 h; summary of the method: as §1
[27] = tested on: TK-10; assay: Antiproliferative activity against human TK10 cells after 48 hrs; format: functional; details: TK-10, 48 h
Summary of the method: (§2)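 NCI 60-cell-line screen. Lines grown in RPMI 1640 with 5% fetal bovine serum and 2 mM L-glutamine, plated at 5,000–40,000 cells/well according to doubling time, left 24 h at 37 °C in 5% CO2. Drug stocks in DMSO at 400-fold the top final concentration. Five 10-fold dilutions, 10−4 to 10−8 M, incubated 48 h. Growth read spectrophotometrically as net protein; GI50 taken as 50% reduction.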

[28] = tested on: SW-620; assay: Antiproliferative activity against human SW620 cells after 48 hrs; format: functional; details: SW-620, 48 h; summary of the method: as §2
[29] = tested on: HCC 2998; assay: Antiproliferative activity against human HCC2998 cells after 48 hrs; format: functional; details: HCC 2998, 48 h; summary of the method: as §1
[30] = tested on: NCI-H226; assay: Antiproliferative activity against human NCI-H226 cells after 48 hrs; format: functional; details: NCI-H226, 48 h; summary of the method: as §1
[31] = read-out: Log LC50 (the source's name) (converted)

In the case of C[C@@H](NC(=O)CCCCCCCCCCCCCCC[n+]1ccccc1)[C@@H](O)c1ccccc1.[Br-], the GI50 [1] is reported as 1.12 µM, the LC50 [1] is reported as > 100 µM and the TGI ([1]; read-out: Log TGI (converted)) is reported as 3.72 µM. The GI50 [2] was 1.66 µM, the LC50 [2] was 5.75 µM and the TGI ([2]; read-out: Log TGI (converted)) was 3.09 µM. The GI50 [3] was 1.74 µM, the LC50 (50% net cell kill) [3] was 7.76 µM and the TGI ([3]; read-out: Log TGI (converted)) was 3.63 µM. For the same compound, the GI50 [4] was 4.57 µM, the CC50 [4, 31] was 97.7 µM and the TGI ([4]; read-out: Log TGI (converted)) was 24 µM. The GI50 [5] was 1.58 µM, the LC50 [5] was 7.59 µM and the TGI ([5]; read-out: Log TGI (converted)) was 3.47 µM. For the same compound, the GI50 [6] was 3.39 µM, the LC50 [6] was 58.9 µM and the TGI ([6]; read-out: Log TGI (converted)) was 13.2 µM. It also gave a GI50 [7] of 3.39 µM, an LC50 [7] of 8.32 µM and a TGI ([7]; read-out: Log TGI (converted)) of 3.89 µM. For the same compound, the GI50 [8] was 1.48 µM, the TGI ([8]; read-out: Log TGI (converted)) was 3.63 µM and the GI50 [9] was 2.63 µM. For the same compound, the CC50 [9, 31] was 34.7 µM, the TGI ([9]; read-out: Log TGI (converted)) was 8.51 µM and the GI50 [10] was 1.78 µM. For the same compound, the LC50 [10] was 9.12 µM, the TGI ([10]; read-out: Log TGI (converted)) was 4.07 µM and the GI50 [11] was 1.1 µM. It also gave a TGI ([11]; read-out: Log TGI (converted)) of 2.4 µM, a GI50 [12] of 2.95 µM and a CC50 [12, 31] of 56.2 µM. For the same compound, the TGI ([12]; read-out: Log TGI (converted)) was 11.7 µM, the GI50 [13] was 1.62 µM and the TGI ([13]; read-out: Log TGI (converted)) was 3.31 µM. For the same compound, the GI50 [14] was 12.9 µM, the CC50 [14, 31] was 61.7 µM and the TGI ([14]; read-out: Log TGI (converted)) was 28.2 µM. For the same compound, the GI50 [15] was 4.37 µM, the CC50 [15, 31] was > 100 µM and the TGI ([15]; read-out: Log TGI (converted)) was 43.7 µM. For the same compound, the GI50 [16] was 19.5 µM, the LC50 [16] was 85.1 µM and the TGI ([16]; read-out: Log TGI (converted)) was 40.7 µM. For the same compound, the GI50 [17] was 8.32 µM, the LC50 [17] was 63.1 µM and the TGI ([17]; read-out: Log TGI (converted)) was 24 µM. For the same compound, the GI50 [18] was 1.7 µM, the LC50 [18] was > 100 µM and the TGI ([18]; read-out: Log TGI (converted)) was 5.37 µM. The GI50 [19] was 17 µM, the CC50 [19, 31] was 64.6 µM and the TGI ([19]; read-out: Log TGI (converted)) was 33.1 µM. The GI50 [20] was 1.58 µM, the CC50 [20, 31] was 5.5 µM and the TGI ([20]; read-out: Log TGI (converted)) was 2.95 µM. It also gave a GI50 [21] of 1.58 µM, a TGI ([21]; read-out: Log TGI (converted)) of 3.09 µM and a GI50 [22] of 1.38 µM. The LC50 [22] was 15.1 µM, the TGI ([22]; read-out: Log TGI (converted)) was 3.98 µM and the GI50 [23] was 2.04 µM. For the same compound, the LC50 [23] was > 100 µM, the TGI ([23]; read-out: Log TGI (converted)) was 5.5 µM and the GI50 [24] was < 0.01 µM. The GI50 [25] was 1.74 µM, the CC50 [25, 31] was 5.75 µM and the TGI ([25]; read-out: Log TGI (converted)) was 3.16 µM. The GI50 [26] was 1.38 µM, the TGI ([26]; read-out: Log TGI (converted)) was 3.02 µM and the GI50 [27] was 4.9 µM. For the same compound, the CC50 [27, 31] was 40.7 µM, the TGI ([27]; read-out: Log TGI (converted)) was 15.8 µM and the GI50 [28] was 4.27 µM. For the same compound, the LC50 (concentration killing 50% of cells) [28] was 66.1 µM, the TGI ([28]; read-out: Log TGI (converted)) was 17.4 µM and the GI50 [29] was 1.51 µM. It also gave a CC50 [29, 31] of 6.03 µM, a TGI ([29]; read-out: Log TGI (converted)) of 3.02 µM and a GI50 [30] of 4.17 µM. The CC50 [30, 31] was > 100 µM and the TGI ([30]; read-out: Log TGI (converted)) was 22.9 µM.
